SENP1 inh – human SENP1 catalytic domain inhibitors, primary screen, biochemical, FRET, uHTS | 360,000 tested, 0.21% active | inhibition, % at 10 µM | recombinant SENP1 catalytic domain, CyPet-SUMO1-YPet FRET cleavage;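 active means inhibition at least 30% at 10 µM, raw YFP signal under a set limit, fluorescence ratio 0.5 to 1.5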;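 further: 0% = enzyme with DMSO and 100% = no enzyme wells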
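Assay system: hSENP1 catalytic domain, recombinant. Amount: SENP1 enzyme, 20 pM final. Schedule: 50 min reaction, RT, dark. Technique: FRET, CFP and YFP emission. Control set: no-enzyme wells low, DMSO-plus-enzyme wells high control.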
Arrestin-AP2 inh – inhibitors of beta-arrestin/AP2 binding, primary screen, biochemical, GPCR trafficking, flow cytometry. AID 504490, 2011. FITC-arrestin peptide / GST-AP2 beads; AP2 beta2 appendage carries R879A mutation. inhibition, % at 10 µM. beta-arrestin 1 C-terminal peptide binding to AP2 beta2-adaptin appendage (human). 340,000 tested, 0.31% active;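 active means inhibition above a set limit, near 3 SD of compounds lacking own fluorescence, cut at about 54% in these data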;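 further: plate controls were DMSO wells for no effect and 5 µM unlabelled arrestin peptide for full effect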
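Measured by: flow cytometry, FL1 (488/535 nm); Material: AP2 appendage R879A on GSH beads; Evaluation: percent response; Timing: pre-incubation 12 min, peptide binding 1 h, room temperature; Also added: 50 nM FITC-arrestin peptide; Medium: PBS with 0.05% Tween 20 and 0.1% BSA.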
GRIN3A LBD mod – binders of NR3A ligand-binding domain, primary screen, biophysical, differential scanning fluorimetry, uHTS; Tm shift relative to glycine control, % at 25 µM; Glutamate receptor ionotropic, NMDA 3A (GRIN3A) ligand-binding domain; AID 1259313, 2017; 340,000 tested, 2.5% active; NR3A LBD differential scanning fluorimetry, Tm shift; 0% = protein alone, 100% = glycine-bound protein;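 active means melting temperature shift of at least 10% of the positive control shift, at one fixed dose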
Cardio protect – cardioprotection against H2O2-induced cell death, primary screen, uHTS, H9c2 cells, ATPLite luminescence. H9c2 cardiomyocytes, H2O2 injury protection, 2 h. protection from H2O2 cell death, % at 20 µM. 360,000 tested, 0.63% active. AID 588492, 2011;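 active means compounds giving at least 50% protection of heart cells from peroxide-induced death in the single-dose screen, raw or plate-pattern-corrected value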;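 further: 0% = DMSO wells with peroxide and 100% = DMSO wells without peroxide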
hiPSC survival – enhancers of single-cell hiPSC survival, primary screen, ATPlite luminescence; 360,000 tested, 0.044% active; AID 602274, 2012; 100% = ROCK inhibitor wells, 0% = DMSO; survival enhancement, % at 20 µM; in the data active means survival enhancement above about 18%;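 further: cells exposed to compounds for 16 hours before the ATP read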
FAS TE block – FAS thioesterase domain inhibitors, primary screen, biochemical, fluorescence intensity, uHTS; Fatty acid synthase (Homo sapiens), P49327; recombinant FAS-TE, OMFH fluorogenic substrate, fluorescence endpoint; inhibition, % at 15 µM; 360,000 tested, 0.67% active; AID 602261, 2012;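 active means compounds whose normalised, plate-corrected inhibition of enzyme fluorescence in the single-dose primary screen is 50% or more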;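 further: 0% = DMSO with enzyme and 100% = substrate without enzyme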
Starred values were filed as active, the others as inactive; . = not tested or not shown. Shown are actives, neighbours in structure and some others; about 4% of the full set was active somewhere.

SMILES	SENP1 inh	Arrestin-AP2 inh	GRIN3A LBD mod	Cardio protect	hiPSC survival	FAS TE block
COC(=O)c1sccc1NC(=O)Cc1ccc(OC)c(OC)c1	3	34	0	-10	0	-15
COc1cccc(CNC(=O)c2ccc(F)c(S(=O)(=O)N3CCCCC3)c2)c1	2	.	.	-3	0	2
Cc1ccc(NC2CCCN(C(=O)CN3C(=O)CSC3=O)C2)cc1C (stereo not drawn)	0	-7	11*	2	-1	-1
Cc1sc2nc(CSCC(=O)Nc3ccc(C(F)(F)F)cc3)[nH]c(=O)c2c1C	-11	-13	-2	5	-2	17
CCCCOc1ccc(/C=C/C(=O)Nc2ccc(C(N)=O)cc2)cc1	2	12	22*	6	-1	-5
Oc1ccc(Br)cc1C=Nc1ccc2c3c(cccc13)CC2	-28	7	-4	87*	2	11
COc1ccc(S(=O)(=O)Nc2ccc(S(=O)(=O)Nc3ccc(F)cc3)cc2)cc1C	1	-1	16*	-10	4	21
CCOC(=O)c1sc(NC(=O)Nc2ccccc2)cc1C	2	-1	43*	-17	-1	18
COC(=O)C(=Cc1ccncc1)c1cccc2ccccc12	0	.	.	-1	-2	4
CCOC(=O)c1c(NC(=O)C2c3ccccc3Oc3ccccc32)sc(C(N)=O)c1C	1	6	-10	-23	6	-5
CN(CC(=O)Nc1cccc(F)c1)C(=O)c1cn(-c2ccccc2)nc1-c1cccs1	-2	1	23*	3	0	21
O=c1[nH]c(=O)n(C2OC(CO)C(O)C2O)c2c1CCCC2 (stereo not drawn)	0	.	.	16	-2	-1
Cc1cc(C(F)(F)F)c(C#N)c(SCC(=O)Nc2nc3cc(Br)ccc3s2)n1	18	16	30*	-8	4	40
Cc1cccc2cc(C#N)c(NCCNC(=O)c3ccccc3)nc12	-71	.	.	1	-1	5
CCC(=O)N1CCN(CCN=CC2=C(O)CC(C)(C)CC2=O)CC1	-2	-4	13*	-3	-2	-8
O=C(N/N=C/c1ccc(O)cc1)c1csc2ccccc12	1	-6	23*	8	2	2
COc1ccc(NC(=O)CCn2c(=S)[nH]c3ccccc3c2=O)cc1	3	25	-2	-6	0	-11
Cc1ccccc1CN(C)CC(=O)Nc1ccccc1Oc1ccccc1	2	18	14*	-9	1	18
C=CCn1c(SCC(=O)N(C)C)nc2cc(C(=O)O)ccc2c1=O	3	9	-1	1	1	-1
O=C(NC1CCCCC1)C(c1ccc(C(F)(F)F)cc1)n1c(=O)c(-c2cc3ccccc3[nH]2)nc2ccccc21 (stereo not drawn)	-17	.	.	.	.	.
O=S1(=O)CCC(N=Cc2cc(Br)ccc2O)C1 (stereo not drawn)	-19	1	-5	70*	-3	-2
O=C(C[C@H]1C[C@@H]2c3cc(NC(=O)Nc4ccccc4F)ccc3O[C@@H]2[C@H](CO)O1)NCc1ccccn1	-3	.	.	-5	0	-1
O=C(Cn1nc(-c2ccco2)ccc1=O)Nc1cc(Cl)ccc1Cl	3	22	0	-3	0	29
Cc1cccc(NC(=O)CSc2cc(C)c(C#N)c3nc4ccccc4n23)c1	-36	-9	13*	2	-1	23
COc1ccccc1N1CCN(S(=O)(=O)CCNC(=O)c2cccs2)CC1	0	.	.	-3	0	0
Cc1cccc(C)c1NC(=O)COC(=O)c1cc(S(=O)(=O)Nc2ccc(Cl)cc2)ccc1O	2	9	8	4	1	3
